Screening data (PubChem BioAssay)
MrgX1 agonist: agonists of human MrgX1 receptor, primary screen, HEK293 cells, Fluo-4 calcium flux; Mas-related G-protein coupled receptor member X1 (Homo sapiens), Q96LB2; Fluo-4 calcium fluorescence, agonist mode; active compounds read high; B-score at 10 µM; 310,000 compounds, 0.44% hits; AID 588627, 2011;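 active means calcium response B-score plate-corrected fluorescence ratio at least 3 library SD, with starting fluorescence B-score inside 5 SD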
Target sequence (Q96LB2 whole entry, looked up): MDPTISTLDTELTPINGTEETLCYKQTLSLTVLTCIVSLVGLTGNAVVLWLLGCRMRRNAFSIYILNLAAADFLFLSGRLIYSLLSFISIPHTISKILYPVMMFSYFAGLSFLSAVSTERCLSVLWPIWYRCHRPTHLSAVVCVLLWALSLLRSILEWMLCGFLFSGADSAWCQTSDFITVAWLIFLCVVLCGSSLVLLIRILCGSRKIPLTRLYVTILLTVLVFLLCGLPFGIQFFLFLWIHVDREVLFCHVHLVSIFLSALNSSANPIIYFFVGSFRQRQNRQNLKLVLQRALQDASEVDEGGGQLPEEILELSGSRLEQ
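Assay system: stable human MrgX1 HEK293 cell line. Quantity: 15,000 cells per well. Schedule: cells plated overnight, dye loaded 0.5 h 37 °C, 0.5 h room temperature. Detection: Fluo-4 NW calcium-flux fluorescence, kinetic read. Read-out basis: peak-minus-minimum fluorescence over baseline, converted to B scores. Control set: positive and negative control wells on each plate.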
RGS4 block: RGS4 inhibitors, primary screen, cell-based, HEK293 M3R inducible RGS4, calcium flux; Regulator of G-protein signaling 4 (Homo sapiens), P49798; Fluo-4 calcium flux; active compounds read high; triggered by carbachol at its EC20; B-score at 10 µM; 310,000 compounds, 0.45% hits; AID 463165, 2010;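 active means B-score, a plate-corrected calcium signal, over three deviations above library mean, with baseline fluorescence within five deviations of library mean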;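 further: RGS4 expression induced by doxycycline in cells with stable M3 receptor; B-score is computed from the integrated fluorescence ratio over baseline after carbachol; higher B-score means a larger calcium signal and so more RGS4 inhibition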
Target sequence (P49798 whole entry, looked up): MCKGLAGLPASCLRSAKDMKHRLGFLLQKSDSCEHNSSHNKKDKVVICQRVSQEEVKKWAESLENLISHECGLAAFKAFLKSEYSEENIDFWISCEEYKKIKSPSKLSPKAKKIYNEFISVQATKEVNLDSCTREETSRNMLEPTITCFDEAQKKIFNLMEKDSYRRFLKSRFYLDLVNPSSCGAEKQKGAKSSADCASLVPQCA
RGS4 act: RGS4 potentiators or activators, primary screen, cell-based, HEK293 M3R inducible RGS4, calcium flux; AID 463111, 2010; 310,000 compounds, 0.92% hits; B-score at 10 µM; carbachol calcium flux Fluo4; active compounds read low;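 active means B-score of the integrated calcium signal more than 4 SD below the library mean, with starting fluorescence not abnormally high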;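 further: negative B-score means reduced calcium response which marks RGS4 activation or potentiation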
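System – HEK293 FlpIn-TREx cells, stable M3R, doxycycline-inducible RGS4 · Reagent – ECmax carbachol challenge · Times – compound preincubation 20 min at room temperature before agonist · Technique – Fluo4 fluorescence kinetic imaging of calcium · Measure – B score of integrated Fluo4 ratio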
MrgX1 antagonist: antagonists of human MrgX1 receptor, primary screen, HEK293 cells, Fluo-4 calcium flux. 310,000 compounds, 1.3% hits. BAM8-22 antagonism; active compounds read low. B-score at 10 µM. Mas-related G-protein coupled receptor member X1 (Homo sapiens), Q96LB2;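 active means calcium-response B-score plate-corrected more than 3 library SD below zero, starting fluorescence within 5 deviations, no agonist response on first addition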;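 further: peak minus trough fluorescence over baseline after final BAM8-22 challenge near maximal dose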
MrgX1 allo act: positive allosteric modulators of MrgX1, primary screen, HEK293 cells, Fluo-4 calcium flux; 310,000 compounds, 0.63% hits; Mas-related G-protein coupled receptor member X1 (Homo sapiens), Q96LB2; B-score at 10 µM; FDSS; active compounds read high; AID 588675, 2011;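 active means plate-corrected calcium response at least 3 library SD above typical, normal starting fluorescence, not activating the receptor alone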;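 further: compound read alongside a low EC10 to EC30 dose of BAM8-22 agonist; peak minus trough fluorescence over baseline measured at the second addition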
MrgX1 ant reconf: MrgX1 receptor antagonists, duplicate retest, confirmation, HEK293 cells, Fluo-4 calcium flux; shares compounds with MrgX1 antagonist; BAM8-22 calcium flux; active compounds read low; remaining BAM8-22 calcium response % of control (active compounds read low), % at 10 µM; 2,300 compounds, 19% hits; AID 602420, 2012;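 active means remaining agonist calcium response no higher than 100% minus 3 SD of agonist-only control wells, with starting fluorescence near control levels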;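 further: agonist BAM8-22 given at a near maximal EC90 to ECmax level; peak minus minimum fluorescence divided by baseline after agonist addition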
HEK293 Ca flux: nonspecific calcium signal in parental HEK293, confirmation, counter-screen for MrgX1 antagonist project, parental HEK293 cells, Fluo-4 calcium flux | shares compounds with MrgX1 antagonist | Fluo-4 calcium fluorescence, FDSS | 4,000 compounds, 2% hits | fluorescence ratio F(max-min)/F0 at 10 µM;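 active means duplicate-averaged calcium fluorescence ratio at least three times the standard deviation of buffer wells, a nonspecific response in parental cells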
HEK293 Ca counter: calcium response in parental HEK293 cells, primary screen, counter-screen for MrgX1 allosteric activator project, cell-based, Fluo-4 calcium flux, duplicate | fluorescence ratio F(max-min)/F0 at 10 µM | AID 624114, 2012 | shares compounds with MrgX1 antagonist | Fluo-4 fluorescence ratio; active compounds read high | 4,000 compounds, 0.4% hits;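 active means calcium fluorescence ratio, averaged over duplicates, at least 3 SD of the buffer-well ratio, meaning a nonspecific response in receptor-free cells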;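 further: untransfected parental HEK293 lacking MrgX1 used as counterscreen for MrgX1 allosteric activators; fluorescence change taken during the second addition on a kinetic imager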
HEK293 Ca cntr2: calcium response in parental HEK293 cells, primary screen, counter-screen for MrgX1 agonist project, cell-based, Fluo-4 calcium flux, duplicate, agonist mode; shares compounds with MrgX1 antagonist; Fluo-4 calcium fluorescence (FDSS); active compounds read high; fluorescence ratio F(max-min)/F0 at 10 µM; 4,000 compounds, 8.7% hits;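 active means calcium fluorescence ratio at least three times the spread of buffer wells, meaning a non-specific response in parental cells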
Active calls of the source: *; i = inactive; / = not tested or not shown. A selection: hits, their analogues and other compounds. The true share with any hit is near 3.5%.

SMILES	MrgX1 agonist	RGS4 block	RGS4 act	MrgX1 antagonist	MrgX1 allo act	MrgX1 ant reconf	HEK293 Ca flux	HEK293 Ca counter	HEK293 Ca cntr2
CCOC(=O)Nc1ccc2c(c1)N(C(=O)N(C)C)c1ccccc1CC2	i	i	i	i	i	/	/	/	/
Nc1nc2c(ncn2[C@H]2C[C@H](O)[C@@H](CO)O2)c(=O)[nH]1	i	i	i	i	i	/	/	/	/
COc1cc2nc(Nc3ccc(F)cc3)nc(N)c2cc1OC	i	i	i	-6.1*	i	65.5%*	i	i	i
Cc1ccc(Nc2c3c(nc4ncnn24)CC(C)CC3)cc1 (stereo not drawn)	i	i	i	i	i	/	/	/	/
COc1cc(/C=N/NC(=O)c2ccccn2)ccc1OC(=O)c1ccc(Br)cc1	i	i	i	i	i	/	/	/	/
O=C(Nc1ccc(Cl)c(C(F)(F)F)c1)N1CCCC(O)C1 (stereo not drawn)	i	i	i	-6.16*	i	i	i	i	i
S=C(NCc1ccc(Cl)cc1Cl)NC1CCCCC1	i	i	i	-4.59*	i	59.6%*	i	i	i
Oc1ccc(NC(=S)N=Nc2c(O)[nH]c3ccc(Br)cc23)cc1	/	i	i	/	/	/	/	/	/
Cc1ccc(NC(=O)CCC(=O)N/N=C/c2cccs2)cc1	i	i	i	i	i	/	/	/	/
CCOC(=O)c1cc([N+](=O)[O-])sc1NC(=O)c1ccc(S(=O)(=O)N2CC3(C)CC2CC(C)(C)C3)cc1 (stereo not drawn)	i	i	-9.09*	-11.1*	i	i	0.478*	i	i
CC(C)[C@H]1COCCS(=O)(=O)N1Cc1ccccc1F	i	i	i	-5.33*	i	i	i	i	i
O=C(c1ccc(Cn2c(=S)[nH]c3ccccc3c2=O)cc1)N1CCN(c2ccccn2)CC1	i	i	i	-8.03*	i	84.1%*	i	i	i
CCCCOc1ccc(C(O)C(CN2CCOCC2)c2ccccc2)cc1 (stereo not drawn)	i	i	i	i	i	/	/	/	/
Cc1ccc(NC(=O)CSc2ncnc3ccccc23)cc1S(=O)(=O)N1CCCCCC1	i	i	i	-5.31*	i	67.1%*	i	i	i
S=C(NCCc1c[nH]c2ccccc12)NC1CCCC1	i	i	i	-4.95*	i	i	i	i	i
O=C(CN1CCCCCC1)NC(c1ccccc1)c1ccccc1	i	i	i	i	i	/	/	/	/
CN(CC(=O)Nc1ccc(F)c(F)c1)S(=O)(=O)c1cccc2nsnc12	i	i	i	-10.2*	i	i	i	i	i
Cc1ccc(-c2nc3ncccn3c2Nc2ccccc2C)o1	i	i	i	i	i	/	/	/	/
C=CCn1c(N2CCCC2)nc2c1c(=O)[nH]c(=O)n2C	i	i	i	-8.69*	i	i	i	i	i
